Fewer inactive variants are shown than the library holds.
B1: tRNA (parent)
chain: GUUCCGUUGGCGUAAUGGUAACGCGUCUCCCUCCUAAGGAGAAGACUGCGGGUUCGAGUCCCGUACGGAACG

Variants of: B1
Test: yeast fitness relative to wild type (ratio to wild type); higher = fitter; tRNA-Arg(CCU), competitive growth, 37 C, YPD
How it was run: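 Amplicons of the tRNA-Arg(CCU) gene were sequenced, 100-nucleotide paired-end, from the start population and from each end population of a pooled yeast competition. The competition, in six parallel replicates, lasted 24 hours in YPD at 37°C. Fitness relative to wild type was calculated from changes in genotype frequencies. Genotypes had to have ≥ 100 starting reads, and estimates < 0.5 were set to 0.5.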
Work on GUUCCGUUAGCGUAAUGGAAACGCGUCUCCCUCCUAAGGAGAAGACUGGGGGUUCGAGCCCCGUACGGAACG [G9A U19A C49G U59C] yielded a yeast fitness of no more than 0.5.
For GUUCCGUUAGCGUAAUGGGAACGCGUCUCCCUCCUAAGGAGAAGGCUGCGGGUUCGAGUCCCGUACGGAACG [G9A U19G A45G], the yeast fitness was 0.528.
Work on GUUCCGUUAGCGUAAUGGUAACGCGGCUCCCUCCUAAGGAGAAGAUUGCGGGUUCGAGUCCCGUACGGAACG [G9A U26G C46U] yielded a yeast fitness of 0.726.
GUUCCGUUAGCGUAAAGGUAACCAGUCGCCCUCUUAUGGAGAAGACUGCGGGUUCGAGUCCCGUACGGAACG [G9A U16A G23C C24A U28G C34U A37U] showed a yeast fitness of no more than 0.5.
GUUCCGUUAGCGUAAUGGCAACGCGUCUCCCUCCUAAGGAGAAGACUGCGGGUUCGAGUCCCGUACGGCACG [G9A U19C A69C] showed a yeast fitness of 0.834.
Work on GUUCCGUUAGCGUAAUGGUAACGCGUCACCCUCCUAAGGAGAAGACUGCGGGUUCGAGUGCCGUACGGAACG [G9A U28A C60G] yielded a yeast fitness of no more than 0.5.
GUUCCGUUAGCGUAACGGUAACGCGUCUCCCGCCUAAGGAGAAGACUCCGGGUUCGACUCCCGUACGGAACG [G9A U16C U32G G48C G58C] gave a yeast fitness of no more than 0.5.
For GUUCCGUUAGCGUAAUGGCAACCCGUCUCCCUCCUAAGGAGAAGACUGUGGGUUCGAGUCCCGUACGGAACG [G9A U19C G23C C49U], the yeast fitness was no more than 0.5.
Work on GUUCCGUUAGCGUAACGGUAACGCGUCUCCCUCCUAAGGAGAAGACUGCGGGUUCGGGUCCCGUACGGAACG [G9A U16C A57G] yielded a yeast fitness of 0.598.
For GUUCCGUUAGCGUAACGGGAACGCGUAUCCCUUCUAAGGAGAAGACUGCGGGCUCGAGUCCCGUUUGGAACG [G9A U16C U19G C27A C33U U53C A65U C66U], the yeast fitness was no more than 0.5.
For GUUCCGUUAGCGUAAUGGUAACGCGGCUCCCUCCUAAGGAGAAGACUGCGGGUUCGAGUCCCGUACGGAACG [G9A U26G], the yeast fitness was 0.967.
Variant GUUCCGUUAGCGUAAUGGAAACGCGUCUCCCUCCUAAGGAGAAGACUGCGGGUUCGAGUCCCGUACGGAACG [G9A U19A] has a yeast fitness of 1.04.
In the case of GUUCCGUUAGCGUAAUGGCAACGCGUCUCCCUCCUAAGGAGAAGACUGCGGGUUCGAGUCCCGUACGGAACG [G9A U19C], the yeast fitness is reported as 0.983.
Variant GUUCCGUUAGCGUAAUGGGAACGCGUCUCCCUCCUAAGGAGAAGACUGCGGGUUCGAGUCCCGUACGGAACG [G9A U19G] has a yeast fitness of 0.848.
For GUUCCGUUAGCGUAAUGGGAACGCGUCUCCCUCCUAAGGAGAAGACUGCGGGUUCGAGUCCCGUAUGGAACG [G9A U19G C66U], the yeast fitness was 0.64.
For GUUCCGUUAGCGUAAUGGGAACGCGUCUCCCUCCUACGGAGAUGAGUGCGGGUUCGAGUCCCGUACGAAACG [G9A U19G A37C A43U C46G G68A], the yeast fitness was no more than 0.5.
GUUCCGUUAGCGUAAUGGUAACGCGACUCCCUCCUAAGGAGAUGACUGCGGGUUUGAGUCCCGUACGGAACG [G9A U26A A43U C55U] gave a yeast fitness of no more than 0.5.
GUUCCGUUAGCGUAAUGGCAACGCGUCUCCCUCCUAAGGAGAAGACUGGGGGUUCGAGUCCCGUACGGAACG [G9A U19C C49G] showed a yeast fitness of 0.634.
Work on GUUCCGUUAGCGUAACGGUAACGCGUCUCCCGCCUAAGGAGAAGACUCCGGGUUCGAGUCCCGUACGGAACG [G9A U16C U32G G48C] yielded a yeast fitness of no more than 0.5.
GUUCCGUUAGCGUAACGGUAACGCGUCUCCCUCCUAAGGAGAAGACUGCGGGUUCGAGUCCCGUACGGCACG [G9A U16C A69C] gave a yeast fitness of 0.763.
Work on GUUCCGUUAGCGUAACGGUAACGCGUCUCGCUCGUAAGGGGAAGACUGCGGGUUCGAGUCAUCUACGGAACG [G9A U16C C30G C34G A40G C61A C62U G63C] yielded a yeast fitness of 0.666.
For GUUCCGUUAGCGUAAUGGCAACCCGUCUCCCUCCUAAGGAGAAGACUGCGGGUUCGAGUCCCGUACGGAACG [G9A U19C G23C], the yeast fitness was no more than 0.5.
For GUUCCGUUAGCGUAAUGGUAACGCGGCUCCCUCCUAAGGAGAAGACUGCGGGUUGGAGUCCCGUACGGAACG [G9A U26G C55G], the yeast fitness was 0.57.
For GUUCCGUUAGCGUAAUGGAAACGCGUCUCCCUCCUAAGGAGAGGACUGCGGGUUCGAGUCCCGUACGGCACG [G9A U19A A43G A69C], the yeast fitness was 0.541.
For GUUCCGUUAGCGUAACGGUAACGCGUCGCCCUCCUAAGGAGAAGACUGCGGGUUCGAGACCCGUACGGAACG [G9A U16C U28G U59A], the yeast fitness was no more than 0.5.
GUUCCGUUAGCGUAAUGGCAACCCGUCUCCCUCCUAAGGAGAAGACUGCGGGUUCGAGACCCGUACGCAACG [G9A U19C G23C U59A G68C] showed a yeast fitness of no more than 0.5.
With GUUCCGUUAGCGUAAUGGUAACGCGACUCCCUCCUUAGGCGAAGACUGCGGGUUCGAGUCCCGUUCGGAACG [G9A U26A A36U A40C A65U] the yeast fitness was no more than 0.5.
GUUCCGUUAGCGUAACGGUGACGCGUCUCCCUCCUAAGGAGGAGACUGCGGGUUCGAGUCCCGUACGUAACG [G9A U16C A20G A42G G68U] showed a yeast fitness of no more than 0.5.
Work on GUUCCGUUAGCGUAAUGGUAACGCGACUCCCUCCUAAGGAGAUGACUGCGGGUUCGAGUCCCGUACGGAACG [G9A U26A A43U] yielded a yeast fitness of 0.616.
For GUUCCGUUAGCGCAAUGGCAACGCGUCUCCCUCCUAAGGAGAAGACUGCGGGUUCGAGUCCCGUACGGAACG [G9A U13C U19C], the yeast fitness was 0.907.
In the case of GUUCCGUUAGCGUAACGGUAACGCGUCUGCCUCCUAAGGAGAAGACUGCGGGAUCGAGUCCCGUACGGAACG [G9A U16C C29G U53A], the yeast fitness is reported as no more than 0.5.
For GUUCCGUUAGCGUAAUGGAAACGCGUCUCCCUCCUAAGGAGAAGACUGCGGGUUCGAGUCCCGUCCGGAACG [G9A U19A A65C], the yeast fitness was 0.746.
For GUUCCGUUAGCGUAAUGGGAACGCGUCUCCCUCCUAAGGAGAAGACUGCGGGUUCGGGUCCCGUACGGAACG [G9A U19G A57G], the yeast fitness was 0.503.
Work on GUUCCGUUAGCGUAAGGGUAACGCGUCUCCCUCCUAAGGAGAAGACUGCGGGUUCGAGUCCCGUACGGAACG [G9A U16G] yielded a yeast fitness of 0.799.
Work on GUUCCGUUAGCGUAAUGGCAACGCGUCUCCCUUCUAAGGUGAAGACUGCGGGUUCGAGACCCGUACGGAACG [G9A U19C C33U A40U U59A] yielded a yeast fitness of no more than 0.5.
GUUCCGUUAGCGUAAUGGUAACGCGACCCCCUCCUAAGGAGAAGACUGCGGGUUUGAACCCCGUACGGAACG [G9A U26A U28C C55U G58A U59C] showed a yeast fitness of 0.555.
GUUCCGUUAGCGUAAUGGUAACGCGUCACCCUCCUAAGGAGAAGACUGCGGGUUUGAGUCCCGUACGAAACG [G9A U28A C55U G68A] gave a yeast fitness of no more than 0.5.
With GUUCCGUUAGCGUAAUGGUAACGCGUCACCCUCCUAAGGAGAAGACUGCGGGUUCGAGUCCCGUUCGGAACG [G9A U28A A65U] the yeast fitness was no more than 0.5.
